Measured values taken from ChEMBL document CHEMBL1132294, “Derivatives of the new ring system indolo[1,2-c]benzo[1,2,3]triazine with potent antitumor and antimicrobial activity” (J Med Chem, 1999).
Values after ≈ are worked out from the molar mass of the structure shown.

How the values were obtained:
Mycobacterium = test: Antibacterial activity was evaluated against MAC (Mycobacterium Avium Complex ); type: functional
Method in brief: (§1)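 Mycobacterial suspension (turbidity of 1 McFarland standard, 10⁸ CFU/mL) added to Middlebrook 7H9 with 0.5% glycerol, 10% OADC and serial compound dilutions. Incubated at 37 °C, 1 day for M. smegmatis and M. fortuitum, 9 days for MAC. Viable mycobacteria counted by MTT. MIC given as mean of at least three separate experiments.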

Candida albicans = test: Antimycotic activity against Candida albicans was evaluated as minimum inhibitory concentration of compound at which no macroscopic signs of fungal growth were detected; type: functional
Method in brief: (§2)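 Yeast inocula from 30 h Sabouraud dextrose broth cultures at 37 °C, diluted to 5×10³ cells/mL. Dermatophyte inocula from 5-day cultures, homogenized and diluted to 0.05 OD₅₉₀/mL. Inocula added to medium with serial dilutions, incubated at 37 °C, read visually at 2 days (yeast) or 3 days (dermatophytes). Mean of at least three experiments.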

ACHN = test: Antitumor activity was evaluated against human renal adenocarcinoma cell line ACHN.; type: functional, cell-based
Method in brief: (§3)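 Solid-tumour and KB lines: exponentially growing cells seeded at 5×10⁴ cells/mL, allowed to adhere 16 h, then serial drug dilutions added. Viability by MTT after 4 days. Growth expressed as % of untreated controls, 50% inhibitory concentration by linear regression. Untreated cells undergo at least three rounds of multiplication.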

Candida tropicalis = test: Antimycotic activity against Candida paratropicalis was evaluated. MIC was defined as compound concentration at which no macroscopic signs of fungal growth were detected.; type: functional; method in brief: as §2
[1] = tested on: Mycolicibacterium fortuitum; test: Antibacterial activity was evaluated against Mycobacterium fortuitum.; type: functional; method in brief: as §1
Trichophyton benhamiae = test: Antimycotic activity against Trichophyton mentagrophytes was evaluated. MIC was defined as compound concentration at which no macroscopic signs of fungal growth were detected.; type: functional, Arthroderma benhamiae; method in brief: as §2
Cryptococcus neoformans = test: Antimycotic activity against Cryptococcus neoformans was evaluated. MIC was defined as compound concentration at which no macroscopic signs of fungal growth were detected.; type: functional; method in brief: as §2
L1210 = test: Antitumor activity was evaluated against leukemia cell line L1210 (mouse leukemia).; type: functional, cell-based
Method in brief: (§4)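 Exponentially growing leukemia/lymphoma cells resuspended at 1×10⁵ cells/mL in RPMI with serial drug dilutions. Viability by MTT after 4 days at 37 °C. Concentration giving 50% growth inhibition versus untreated controls found by linear regression. Mean of at least three experiments.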

HT-29 = test: Antitumor activity was evaluated against human colon adenocarcinoma cell line HT-29.; type: functional, cell-based; method in brief: as §3
Streptococcus = test: Antibacterial activity was evaluated against streptococcus.; type: functional
Method in brief: (§5)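 Recent clinical isolates grown in nutrient broth, pH 7.2, inoculum 10³ bacterial cells/tube, with serial compound dilutions. […] Mean of at least three separate experiments.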

CHO-K1 = test: Antitumor activity was evaluated against Chinese hamster ovary carcinoma cell line CHO-K1.; type: functional, cell-based; settings: Cricetulus griseus; method in brief: as §3
Staphylococcus = test: Antibacterial activity was evaluated against staphylococcus; type: functional; method in brief: as §5
Candida parapsilosis = test: Antimycotic activity against Candida parapsilosis was evaluated. MIC was defined as compound concentration at which no macroscopic signs of fungal growth were detected.; type: functional; settings: Lodderomyces parapsilosis; method in brief: as §2
[2] = tested on: Mycobacterium tuberculosis; test: Antibacterial activity was evaluated against Mycobacterium tuberculosis (clinical isolate 1104); type: functional
Method in brief: (§6)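 Broth microdilution in Middlebrook 7H9 with 0.5% glycerol and 10% OADC, containing serial concentrations of compound (diluted in medium from a DMSO solution). Plates were incubated 9 days at 37 °C, and viable bacteria were read by MTT. MIC is the mean of at least three separate experiments.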

MT4 = test: Antitumor activity was evaluated against leukemia cell line MT-4(human CD4+ T cells expressing the TAT gene of HTLV-1).; type: functional, cell-based; method in brief: as §4
HeLa = test: Antitumor activity was evaluated against human cervix carcinoma cell line HeLa.; type: functional, cell-based; method in brief: as §3
[3] = tested on: Mycolicibacterium smegmatis; test: Antibacterial activity was evaluated against Mycobacterium smegmatis; type: functional; method in brief: as §1
IMR-32 = test: Antitumor activity was evaluated against human neuroblastoma cell line IMR-32.; type: functional, cell-based; method in brief: as §3
Salmonella = test: Antibacterial activity was evaluated against salmonella.; type: functional; method in brief: as §5
CCRF-CEM = test: Antitumor activity was evaluated against leukemia cell line CCRF-CEM(human acute T lymphoblastic leukemia).; type: functional, cell-based
Method in brief: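 Exponentially growing leukemia/lymphoma cells resuspended at 1×10⁵ cells/mL in RPMI with serial drug dilutions. Viability by MTT after 4 days at 37 °C. Mean of at least three experiments.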

WIL2-NS = test: Antitumor activity was evaluated against lymphoma cell line Wil2-NS (human splenic B lymphoblastoid cells).; type: functional, cell-based; method in brief: as §4
Shigella = test: Antibacterial activity was evaluated against shigella.; type: functional; method in brief: as §5
[4] = tested on: Mycobacterium tuberculosis; test: Antibacterial activity was evaluated against Mycobacterium tuberculosis (ATCC); type: functional; method in brief: as §6
MOLT-4 = test: Antitumor activity was evaluated against leukemia cell line MOLT-4(human acute T lymphoblastic leukemia); type: functional, cell-based; method in brief: as §4
5637 = test: Antitumor activity was evaluated against human bladder carcinoma cell line 5637.; type: functional, cell-based; method in brief: as §3
Aspergillus fumigatus = test: Antimycotic activity against Aspergillus fumigatus was evaluated as compound minimum inhibitory concentration at which no macroscopic signs of fungal growth were detected.; type: functional
CCRF-SB = test: Antitumor activity was evaluated against leukemia cell line CCRF-SB(human acute B lymphoblastic leukemia).; type: functional, cell-based; method in brief: as §4

For `O=Nc1c2ccccc2n2nnc3cc(Cl)ccc3c12`, the MIC (Mycobacterium) was 0.6 µM (≈ 0.17 µg/mL), the MIC (Candida albicans) was 12 µM (≈ 3.39 µg/mL) and the IC50 (ACHN) was 7600 nM. The MIC (Candida tropicalis) was 25 µM (≈ 7.07 µg/mL), the MIC [1] was > 5 µM and the MIC (Trichophyton benhamiae) was 50 µM (≈ 14.1 µg/mL). For the same compound, the MIC (Cryptococcus neoformans) was 1.6 µM (≈ 0.452 µg/mL), the IC50 (L1210) was 2400 nM and the IC50 (HT-29) was 35000 nM. It also gave an MIC (Streptococcus) of 0.4 µM (≈ 0.113 µg/mL), an IC50 (CHO-K1) of 9300 nM and an MIC (Staphylococcus) of 0.4 µM (≈ 0.113 µg/mL). For the same compound, the MIC (Candida parapsilosis) was 3 µM (≈ 0.848 µg/mL), the MIC [2] was 5.9 µM (≈ 1.67 µg/mL) and the IC50 (MT4) was 900 nM. The IC50 (HeLa) was 9200 nM, the MIC [3] was > 5 µM and the IC50 (IMR-32) was 2200 nM. The MIC (Salmonella) was > 200 µM, the IC50 (CCRF-CEM) was 1800 nM and the IC50 (WIL2-NS) was 800 nM. The MIC (Shigella) was > 200 µM, the MIC [4] was 4.4 µM (≈ 1.24 µg/mL) and the IC50 (MOLT-4) was 1100 nM. The IC50 5637 was 2600 nM, the MIC (Aspergillus fumigatus) was 6.2 µM (≈ 1.75 µg/mL) and the IC50 (CCRF-SB) was 2800 nM.
